Measured values from different studies.
Each line is one published result; the experiments were not run side by side.
Target: MAP kinase-activated protein kinase 2 (MAPKAPK2, Homo sapiens, UniProt P49137)

| Compound | read-out | action | technique | tested at | measurement | value |
| --- | --- | --- | --- | --- | --- | --- |
| N#Cc1ccc(NC(=O)Nc2ccccc2)cc1 | cell-free assay | – | competition with immobilised ligand | 25 µM | remaining binding | 65% |
| CCCCC(=O)Nc1ccc(-c2ccc3ncn(CCC)c(=O)c3c2)cn1 | binding | – | competition with immobilised ligand | 0.5 µM | remaining binding | 100% |
| COc1ccc2[nH]c3c4[nH]c5ccc(OC)cc5c4c4c(c3c2c1)C(=O)NC4=O | binding | – | – | 1 µM | remaining binding | 100% |
| C=CC(=O)N1CCC[C@@H](n2nc(-c3ccc(Oc4ccccc4)cc3)c3c(N)ncnc32)C1 | enzyme activity | inhibitor | – | 1 µM | inhibition | 0% |
| C1=C/COCc2cc(ccc2OCCN2CCCC2)Nc2nccc(n2)-c2cccc(c2)COC/1 | binding | – | – | 0.1 µM | remaining binding | 100% |
| COc1ccc2oc(-c3ccc4nc(N)oc4c3)c/c(=N\c3ccccc3NC(=O)CCN)c2c1 | binding | – | – | 1 µM | remaining binding | 103% |
| C=CC(=O)N1CCC([C@@H]2CCNc3c(C(N)=O)c(-c4ccc(Oc5ccccc5)cc4)nn32)CC1 | enzyme activity | inhibitor | – | 1 µM | inhibition | 29% |
| CN1CCN(C(=O)c2ccc(NC(=O)Nc3ccc(N(C)c4ccnc(Nc5ccc(CS(C)(=O)=O)cc5)n4)cc3)cc2)CC1 | binding | – | – | 1 µM | remaining binding | 100% |
| C#Cc1cnc(Nc2ccnc(CO)c2)nc1Nc1ccccc1S(C)(=O)=NC#N (stereo not drawn) | cell-free assay | – | – | 1 µM | remaining signal | 100% |
